Compound activity (PubChem)
Compounds with a hit are over-represented: about 1.8% of the library has one in this group of screens.
CHRM4 PAM: potentiates acetylcholine response at human M4 receptor; P08173; CHO-K1 hM4/Gqi5, Fluo-8 calcium fluorescence, ACh EC20; 0% = ACh EC20, 100% = maximal ACh; activation, % at 3 µM; hit rate 0.4% among 360,000;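 active means activation above its plate's cutoff, the mean activation of sample wells plus 3 SD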
Target sequence (P08173 whole entry, looked up): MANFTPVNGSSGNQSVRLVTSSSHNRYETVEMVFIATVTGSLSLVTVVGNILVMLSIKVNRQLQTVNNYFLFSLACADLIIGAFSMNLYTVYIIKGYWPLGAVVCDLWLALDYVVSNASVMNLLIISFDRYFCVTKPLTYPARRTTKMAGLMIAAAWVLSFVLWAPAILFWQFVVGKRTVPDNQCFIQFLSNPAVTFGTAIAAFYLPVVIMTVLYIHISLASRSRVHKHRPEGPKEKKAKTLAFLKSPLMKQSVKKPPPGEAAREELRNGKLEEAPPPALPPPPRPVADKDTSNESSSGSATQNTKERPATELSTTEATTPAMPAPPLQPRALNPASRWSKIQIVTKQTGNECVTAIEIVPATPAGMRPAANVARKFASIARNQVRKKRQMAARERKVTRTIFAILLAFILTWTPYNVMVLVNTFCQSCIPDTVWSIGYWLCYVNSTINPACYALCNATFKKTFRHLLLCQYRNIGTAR
M5 PAM: positive allosteric modulators of human muscarinic M5 receptor. activation, % at 3 µM. hit rate 0.3% among 360,000. CHO-K1 hM5, Fluo-8 calcium, ACh EC20 PAM; 0% = ACh EC20, 100% = ACh EC100. P08912;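 active means activation above the run cutoff, the mean activation of all test compounds plus 3 SD, cut at about 18% in these data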
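System – CHO-K1 hM5 cells · Compound – 3 µM, single dose · Incubation – compound preincubation 140 s before EC20 acetylcholine addition · Technique – Fluo-8 calcium fluorescence · Measure – Max/basal fluorescence ratio as % of EC20–EC100 ACh window · Benchmarks – low control EC20 acetylcholine (0%), high control EC100 acetylcholine (100%) · Replication – singlicate, one well per test compound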
CHRM4 agonist: agonists of human muscarinic M4 receptor (CHRM4); hit rate 0.14% among 360,000; CHO-K1 hM4/Gqi5, Fluo-8 calcium fluorescence; vehicle 0%, full acetylcholine response 100%; P08173; AID 624127; activation, % at 3 µM;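 active means activation above the run mean over all test wells plus 3 SD, cut at about 32% in these data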;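 further: peak over basal fluorescence ratio per well then scaled between controls; 0% = DMSO wells and 100% = acetylcholine at EC100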
CHRM5 antagonist: blocks acetylcholine activation of human M5 receptor. P08912. CHO-hM5 cells, Fluo-8 calcium fluorescence, ACh EC80. inhibition, % at 3 µM. hit rate 0.59% among 360,000;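 active means inhibition above a per-plate cutoff, the mean of that plate's test compounds plus 3 SD, cut at about 27% in these data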;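 further: 0% = acetylcholine EC80 with DMSO and 100% = DMSO without agonist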
CHRM5 agonist: CHRM5 agonism in calcium assay; P08912; activation, % at 3 µM; hit rate 0.19% among 360,000; CHO-K1 hM5 cells, Fluo-8 calcium fluorescence; 0% DMSO wells, 100% maximal acetylcholine response;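 active means activation above the run's mean over test compounds plus 3 SD, cut at about 23% in these data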;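 further: signal is peak over basal fluorescence ratio across the kinetic read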
M4 antag: CHRM4 antagonism in calcium assay; hit rate 0.73% among 360,000; inhibition, % at 3 µM; CHO-hM4 cells, ACh EC80, Fluo-8 calcium fluorescence;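 active means inhibition above its plate's cutoff, the mean inhibition of sample wells plus 3 SD, cut at about 27% in these data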;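 further: 0% = acetylcholine EC80 with DMSO and 100% = DMSO without agonist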
Active calls of the source: *.

O=C(C1CC1)N1CCC(c2nc(-c3ccc(S(=O)(=O)N4CCCC4)cc3)no2)CC1 was read as CHRM4 PAM 16, M5 PAM -16, CHRM4 agonist 3, CHRM5 antagonist 66*, CHRM5 agonist -7 and M4 antag -3.
O=C(Nc1ccccc1)Nc1ccc2nnsc2c1 was read as CHRM4 PAM -56, M5 PAM -35, CHRM4 agonist 27, CHRM5 antagonist 44*, CHRM5 agonist 6 and M4 antag 30*.
Screening CCCc1c(-c2cccc(Br)c2)ncn1Cc1ccccc1OC returned CHRM4 PAM 6, M5 PAM -7, CHRM4 agonist 0, CHRM5 antagonist 3, CHRM5 agonist -3 and M4 antag -9.
NS(=O)(=O)c1ccc(CCNC(=O)c2ccc3c(c2)N(Cc2ccccc2)CCS3)cc1 was read as CHRM4 PAM -15, M5 PAM -18, CHRM4 agonist 18, CHRM5 antagonist 31*, CHRM5 agonist -4 and M4 antag 12.
Screening CC1(C(=O)NS(=O)(=O)c2cccs2)CCN1C(=O)Cc1ccc(Cl)cc1Cl (configuration not stated) returned CHRM4 PAM 1, M5 PAM -1, CHRM4 agonist 0, CHRM5 antagonist -9, CHRM5 agonist 0 and M4 antag -4.
Screening Cc1csc(NC(=O)C2CC(=O)N(c3ccc4c(c3)OCCO4)C2)n1 (configuration not stated) returned CHRM4 PAM -2, M5 PAM -6, CHRM4 agonist 3, CHRM5 antagonist -1, CHRM5 agonist 3 and M4 antag -4.
CC1(C(=O)N2CCCCC2)CCN1C(=O)Cc1ccc(-c2ccccc2)cc1 (configuration not stated) was read as CHRM4 PAM 7, M5 PAM -3, CHRM4 agonist 3, CHRM5 antagonist -7, CHRM5 agonist 2 and M4 antag -16.
CCOC(=O)/C(=C\C=C1/Sc2cc(OCC)c(OCC)cc2N1CC)C(C)=O was read as CHRM4 PAM -5, M5 PAM -12, CHRM4 agonist 20, CHRM5 antagonist 13, CHRM5 agonist 24* and M4 antag 12.
`O=S(=O)(NNc1ccc(F)cc1F)c1cccc(Cl)c1` gave CHRM4 PAM -19, M5 PAM -8, CHRM4 agonist 1, CHRM5 antagonist 12, CHRM5 agonist -3 and M4 antag 67*.
For CCOC(=O)[C@]12CCC=C1N(Cc1ccccc1)C(=O)[C@H](CC(=O)NCCC(C)C)C2 the results were CHRM4 PAM 9, M5 PAM 1, CHRM4 agonist 0, CHRM5 antagonist -9, CHRM5 agonist 1 and M4 antag 5.
For COc1cc(C(O)c2nc(-c3cccc(C#N)c3)cs2)ccc1F (configuration not stated) the results were CHRM4 PAM -6, M5 PAM -9, CHRM4 agonist 9, CHRM5 antagonist 5, CHRM5 agonist 2 and M4 antag -10.
`COC(=O)[C@@]12C[C@@H](CC(=O)NCc3ccc(OC)c(OC)c3)C(=O)N(Cc3ccc4c(c3)OCO4)C1=CCC(C)(C)C2` gave CHRM4 PAM -4, M5 PAM 7, CHRM4 agonist 11, CHRM5 antagonist -13, CHRM5 agonist 3 and M4 antag -3.
For CSc1cccc(NC(=O)Nc2ccc(Cl)cc2)c1 the results were CHRM4 PAM -9, M5 PAM -15, CHRM4 agonist 9, CHRM5 antagonist 31*, CHRM5 agonist 8 and M4 antag 9.
`COC(=O)c1ccc2c(=O)n(Cc3ccc(C(=O)NC4CCCC4)cc3)c(=S)[nH]c2c1` gave CHRM4 PAM 21*, M5 PAM 3, CHRM4 agonist 2, CHRM5 antagonist -2, CHRM5 agonist 2 and M4 antag 1.
CCc1nc2ccc(C(=O)N(CC)CCN(C)C)cn2c1N(C)CCCc1ccccc1 was read as CHRM4 PAM -15, M5 PAM -11, CHRM4 agonist 1, CHRM5 antagonist 4, CHRM5 agonist -2 and M4 antag 27*.
Screening Cc1cc(C)nc(/N=C(\N)Nc2ccc(F)c([N+](=O)[O-])c2)n1 returned CHRM4 PAM -24, M5 PAM -12, CHRM4 agonist 55*, CHRM5 antagonist 6, CHRM5 agonist 8 and M4 antag 26.
`COc1ccc(N2C(=O)c3cccc4c(N(C)CCO)ccc(c34)C2=O)cc1` gave CHRM4 PAM 1, M5 PAM -9, CHRM4 agonist 7, CHRM5 antagonist 7, CHRM5 agonist 24* and M4 antag 1.
Screening Nn1c(SCc2cccc(Br)c2)nnc1-c1cccnc1 returned CHRM4 PAM 11, M5 PAM 19*, CHRM4 agonist 1, CHRM5 antagonist -10, CHRM5 agonist -6 and M4 antag -11.
`Fc1ccccc1COc1ccc(Br)cc1CNCc1ccncc1` gave CHRM4 PAM -11, M5 PAM -22, CHRM4 agonist 19, CHRM5 antagonist 15, CHRM5 agonist 2 and M4 antag 37*.
`Cc1ccc(-c2csc(NC(=O)c3ccc(-c4ccccc4)cc3)n2)o1` gave CHRM4 PAM -10, M5 PAM -6, CHRM4 agonist 9, CHRM5 antagonist 16, CHRM5 agonist 8 and M4 antag 40*.
COc1ccccc1Oc1ccc2c(c1)C(=O)N(c1cccc3ncccc13)C2=O was read as CHRM4 PAM -12, M5 PAM -20, CHRM4 agonist 12, CHRM5 antagonist 39*, CHRM5 agonist 10 and M4 antag 21.
For O=C(NC(=S)Nc1ccc(F)c([N+](=O)[O-])c1)c1ccccc1F the results were CHRM4 PAM -3, M5 PAM -8, CHRM4 agonist 0, CHRM5 antagonist 8, CHRM5 agonist -7 and M4 antag 3.
For COc1cc(CNc2ncnc3c2ncn3[C@H]2CN(Cc3cc(OC)c(OC)c(OC)c3)C[C@@H](CO)O2)cc(OC)c1OC the results were CHRM4 PAM 22*, M5 PAM 2, CHRM4 agonist 0, CHRM5 antagonist -12, CHRM5 agonist -1 and M4 antag -21.
`CC#CC[N+](C)(C)CCCCCCCC` gave CHRM4 PAM -6, M5 PAM -2, CHRM4 agonist 0, CHRM5 antagonist 1, CHRM5 agonist -15 and M4 antag 12.
Screening COc1cc(F)ccc1-c1csc(C(C)(NC(C)=O)c2ccccc2)n1 (configuration not stated) returned CHRM4 PAM 0, M5 PAM -2, CHRM4 agonist -2, CHRM5 antagonist -6, CHRM5 agonist -3 and M4 antag -14.
O=[N+]([O-])c1ccc2c(c1)nnn2-c1ccccc1 was read as CHRM4 PAM -1, M5 PAM 0, CHRM4 agonist 1, CHRM5 antagonist 9, CHRM5 agonist -5 and M4 antag 0.
